≈ marks a conversion by molar mass, not a printed value.
Key:
Candida albicans [1] = assay: Antifungal activity against Candida albicans ATCC 44859 after 24 hrs by microdilution broth method; format: functional; details: ATCC 44859, 24 h
How it was run: (§1)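 CLSI M27-A3 broth microdilution in RPMI 1640 with glutamine, buffered to pH 7.0 with MOPS; DMSO diluent. Yeast inoculum 5 × 10^3 ± 0.2 CFU/mL. Moulds grown on Sabouraud agar 3–10 days before spore harvest, final inoculum 0.5-5 × 10^4 CFU/mL, checked in a Bürker chamber. Incubated dark, humid, 35 °C, read at 24 and 48 h visually and at 540 nm. MIC taken as ≥80% (yeasts) or ≥50% (filamentous) growth reduction versus control.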

Nakaseomyces glabratus [2] = assay: Antifungal activity against Candida glabrata 20/I after 48 hrs by microdilution broth method; format: functional; how it was run: as §1
Mycobacterium kansasii [3] = assay: Antimycobacterial activity against Mycobacterium kansasii 235/80 after 21 days; format: functional; details: 235/80, 504 h
How it was run: (§2)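 Šula's semisynthetic medium micromethod at 37 °C, read after 7, 14 and 21 days. The 1.0 McFarland suspension was diluted 10^-4. MIC determined. 6509/96 is a clinical isolate.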

Mycobacterium avium [4] = assay: Antimycobacterial activity against Mycobacterium avium 330/80 after 14 days; format: functional; details: 330/80, 336 h
Pseudomonas aeruginosa [5] = assay: Antibacterial activity against Pseudomonas aeruginosa CCM 1961 after 48 hrs by microdilution broth method; format: functional; details: CCM 1961, 48 h
How it was run: (§3)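 Mueller-Hinton broth microdilution (modified M07-A07), pH 7.4 (±0.2). Compounds dissolved in DMSO, tested at final 500 to 0.49 µmol/L. Inoculum in sterile water matched to 0.5 McFarland. Incubated in the dark, humid atmosphere, 35 °C, read at 24 and 48 h visually and at 540 nm. MIC taken as ≥95% growth reduction (IC95) versus control.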

Trichosporon asahii [6] = assay: Antifungal activity against Trichosporon asahii 1188 after 48 hrs by microdilution broth method; format: functional; details: Trichosporon asahii, 1188, 48 h; how it was run: as §1
Escherichia coli [7] = assay: Antibacterial activity against Escherichia coli CCM4517 after 48 hrs by microdilution broth method; format: functional; details: CCM4517, 48 h; how it was run: as §3
Staphylococcus aureus [8] = assay: Antibacterial activity against Staphylococcus aureus CCM 4516/08 after 24 hrs by microdilution broth method; format: functional; details: CCM 4516/08, 24 h
Klebsiella pneumoniae [9] = assay: Antibacterial activity against ESBL-positive Klebsiella pneumoniae J 14368/08 after 48 hrs by microdilution broth method; format: functional; details: J 14368/08, 48 h; how it was run: as §3
Aspergillus fumigatus [10] = assay: Antifungal activity against Aspergillus fumigatus 231 after 24 hrs by microdilution broth method; format: functional; details: Aspergillus fumigatus, 231, 24 h; how it was run: as §1
Candida tropicalis [11] = assay: Antifungal activity against Candida tropicalis 156 after 24 hrs by microdilution broth method; format: functional; details: Candida tropicalis, 156, 24 h; how it was run: as §1
Staphylococcus aureus [12] = assay: Antibacterial activity against methicillin-resistant Staphylococcus aureus H 5996/08 after 24 hrs by microdilution broth method; format: functional; details: H 5996/08, 24 h
Lichtheimia corymbifera [13] = assay: Antifungal activity against Absidia corymbifera 272 after 24 hrs by microdilution broth method; format: functional; details: Lichtheimia corymbifera, 272, 24 h; how it was run: as §1
Enterococcus sp. [14] = assay: Antibacterial activity against Enterococcus sp. J 14365/08 after 48 hrs by microdilution broth method; format: functional; details: J 14365/08, 48 h; how it was run: as §3
Pseudomonas aeruginosa [15] = assay: Antibacterial activity against Pseudomonas aeruginosa CCM 1961 after 24 hrs by microdilution broth method; format: functional; details: CCM 1961, 24 h; how it was run: as §3
Lichtheimia corymbifera [16] = assay: Antifungal activity against Absidia corymbifera 272 after 48 hrs by microdilution broth method; format: functional; details: Lichtheimia corymbifera, 272, 48 h; how it was run: as §1
Klebsiella pneumoniae [17] = assay: Antibacterial activity against Klebsiella pneumoniae D 11750/08 after 24 hrs by microdilution broth method; format: functional; details: D 11750/08, 24 h; how it was run: as §3
Trichosporon asahii [18] = assay: Antifungal activity against Trichosporon asahii 1188 after 24 hrs by microdilution broth method; format: functional; details: Trichosporon asahii, 1188, 24 h; how it was run: as §1
Mycobacterium kansasii [19] = assay: Antimycobacterial activity against Mycobacterium kansasii 235/80 after 14 days; format: functional; details: 235/80, 336 h; how it was run: as §2
Klebsiella pneumoniae [20] = assay: Antibacterial activity against ESBL-positive Klebsiella pneumoniae J 14368/08 after 24 hrs by microdilution broth method; format: functional; details: J 14368/08, 24 h; how it was run: as §3
[21] = test system: Mycobacterium tuberculosis; assay: Antimycobacterial activity against Mycobacterium tuberculosis H37Rv 331/88 after 21 days; format: functional; details: H37Rv 331/88, 504 h
Nakaseomyces glabratus [22] = assay: Antifungal activity against Candida glabrata 20/I after 24 hrs by microdilution broth method; format: functional; how it was run: as §1
[23] = test system: Trichophyton mentagrophytes; assay: Antifungal activity against Trichophyton mentagrophytes 445 after 24 hrs by microdilution broth method; format: functional; details: Trichophyton mentagrophytes, 445, 24 h
Aspergillus fumigatus [24] = assay: Antifungal activity against Aspergillus fumigatus 231 after 48 hrs by microdilution broth method; format: functional; details: Aspergillus fumigatus, 231, 48 h; how it was run: as §1
Staphylococcus aureus [25] = assay: Antibacterial activity against Staphylococcus aureus CCM 4516/08 after 48 hrs by microdilution broth method; format: functional; details: CCM 4516/08, 48 h
Mycobacterium kansasii [26] = assay: Antimycobacterial activity against Mycobacterium kansasii 235/80 after 7 days; format: functional; details: 235/80, 168 h; how it was run: as §2
[27] = Selectivity index, ratio of CI50 for human HepG2 cells to MIC100 for Mycobacterium tuberculosis H37Rv 331/88
Pichia kudriavzevii [28] = assay: Antifungal activity against Candida krusei E28 after 48 hrs by microdilution broth method; format: functional; details: E28, 48 h; how it was run: as §1
Mycobacterium kansasii [29] = assay: Antimycobacterial activity against Mycobacterium kansasii 6509/96 after 21 days; format: functional; details: 6509/96, 504 h; how it was run: as §2
Candida albicans [30] = assay: Antifungal activity against Candida albicans ATCC 44859 after 48 hrs by microdilution broth method; format: functional; details: ATCC 44859, 48 h; how it was run: as §1
Klebsiella pneumoniae [31] = assay: Antibacterial activity against Klebsiella pneumoniae D 11750/08 after 48 hrs by microdilution broth method; format: functional; details: D 11750/08, 48 h; how it was run: as §3
[32] = test system: Trichophyton mentagrophytes; assay: Antifungal activity against Trichophyton mentagrophytes 445 after 48 hrs by microdilution broth method; format: functional; details: Trichophyton mentagrophytes, 445, 48 h
[33] = test system: Staphylococcus epidermidis; assay: Antibacterial activity against Staphylococcus epidermidis H 6966/08 after 48 hrs by microdilution broth method; format: functional; details: H 6966/08, 48 h; how it was run: as §3
Pichia kudriavzevii [34] = assay: Antifungal activity against Candida krusei E28 after 24 hrs by microdilution broth method; format: functional; details: E28, 24 h; how it was run: as §1
Staphylococcus aureus [35] = assay: Antibacterial activity against methicillin-resistant Staphylococcus aureus H 5996/08 after 48 hrs by microdilution broth method; format: functional; details: H 5996/08, 48 h
HepG2 = assay: Cytotoxicity against human HepG2 cells after 24 hrs […]; format: cell-based; details: HepG2, 24 h
[36] = test system: Mycobacterium tuberculosis; assay: Antimycobacterial activity against Mycobacterium tuberculosis H37Rv 331/88 after 14 days; format: functional; details: H37Rv 331/88, 336 h
Escherichia coli [37] = assay: Antibacterial activity against Escherichia coli CCM4517 after 24 hrs by microdilution broth method; format: functional; details: CCM4517, 24 h; how it was run: as §3
Mycobacterium kansasii [38] = assay: Antimycobacterial activity against Mycobacterium kansasii 6509/96 after 7 days; format: functional; details: 6509/96, 168 h; how it was run: as §2
[39] = test system: Staphylococcus epidermidis; assay: Antibacterial activity against Staphylococcus epidermidis H 6966/08 after 24 hrs by microdilution broth method; format: functional; details: H 6966/08, 24 h; how it was run: as §3
Mycobacterium kansasii [40] = assay: Antimycobacterial activity against Mycobacterium kansasii 6509/96 after 14 days; format: functional; details: 6509/96, 336 h; how it was run: as §2
Mycobacterium avium [41] = assay: Antimycobacterial activity against Mycobacterium avium 330/80 after 21 days; format: functional; details: 330/80, 504 h
Candida tropicalis [42] = assay: Antifungal activity against Candida tropicalis 156 after 48 hrs by microdilution broth method; format: functional; details: Candida tropicalis, 156, 48 h; how it was run: as §1
Enterococcus sp. [43] = assay: Antibacterial activity against Enterococcus sp. J 14365/08 after 24 hrs by microdilution broth method; format: functional; details: J 14365/08, 24 h; how it was run: as §3

For `O=C(Nc1cc(C(F)(F)F)cc(C(F)(F)F)c1)c1ccc([N+](=O)[O-])cc1O`, the MIC (Candida albicans [1]) was greater than 500 µM, the MIC (Nakaseomyces glabratus [2]) was greater than 500 µM and the MIC (Mycobacterium kansasii [3]) was 16 µM (≈ 6.31 µg/mL). For the same molecule, the MIC (Mycobacterium avium [4]) was 32 µM (≈ 12.6 µg/mL), the MIC (Pseudomonas aeruginosa [5]) was greater than 500 µM and the MIC (Trichosporon asahii [6]) was greater than 500 µM. The MIC (Escherichia coli [7]) was greater than 500 µM, the MIC (Staphylococcus aureus [8]) was 1.95 µM (≈ 0.769 µg/mL) and the MIC (Klebsiella pneumoniae [9]) was greater than 500 µM. The MIC (Aspergillus fumigatus [10]) was greater than 500 µM, the MIC (Candida tropicalis [11]) was greater than 500 µM and the MIC (Staphylococcus aureus [12]) was 0.98 µM (≈ 0.386 µg/mL). For the same molecule, the MIC (Lichtheimia corymbifera [13]) was greater than 500 µM, the MIC (Enterococcus sp. [14]) was 125 µM (≈ 49.3 µg/mL) and the MIC (Pseudomonas aeruginosa [15]) was greater than 500 µM. It also gave an MIC (Lichtheimia corymbifera [16]) greater than 500 µM, an MIC (Klebsiella pneumoniae [17]) greater than 500 µM and an MIC (Trichosporon asahii [18]) greater than 500 µM. For the same molecule, the MIC (Mycobacterium kansasii [19]) was 16 µM (≈ 6.31 µg/mL), the MIC (Klebsiella pneumoniae [20]) was greater than 500 µM and the MIC [21] was 8 µM (≈ 3.15 µg/mL). It also gave an MIC (Nakaseomyces glabratus [22]) greater than 500 µM, an MIC [23] greater than 500 µM and an MIC (Aspergillus fumigatus [24]) greater than 500 µM. The MIC (Staphylococcus aureus [25]) was 1.95 µM (≈ 0.769 µg/mL), the MIC (Mycobacterium kansasii [26]) was 8 µM (≈ 3.15 µg/mL) and the “Selectivity Index” value [27] was 0.55. The MIC (Pichia kudriavzevii [28]) was greater than 500 µM, the MIC (Mycobacterium kansasii [29]) was 16 µM (≈ 6.31 µg/mL) and the MIC (Candida albicans [30]) was greater than 500 µM. The MIC (Klebsiella pneumoniae [31]) was greater than 500 µM, the MIC [32] was greater than 500 µM and the MIC [33] was 1.95 µM (≈ 0.769 µg/mL). The MIC (Pichia kudriavzevii [34]) was greater than 500 µM, the MIC (Staphylococcus aureus [35]) was 0.98 µM (≈ 0.386 µg/mL) and the IC50 (HepG2) was 4.4 µM. The MIC [36] was 4 µM (≈ 1.58 µg/mL), the MIC (Escherichia coli [37]) was greater than 500 µM and the MIC (Mycobacterium kansasii [38]) was 16 µM (≈ 6.31 µg/mL). For the same molecule, the MIC [39] was 1.95 µM (≈ 0.769 µg/mL), the MIC (Mycobacterium kansasii [40]) was 16 µM (≈ 6.31 µg/mL) and the MIC (Mycobacterium avium [41]) was 32 µM (≈ 12.6 µg/mL). It also gave an MIC (Candida tropicalis [42]) greater than 500 µM and an MIC (Enterococcus sp. [43]) of 62.5 µM (≈ 24.6 µg/mL).
